Laboratory results taken from ChEMBL document CHEMBL4513216, “Probing the Open Global Health Chemical Diversity Library for Multistage-Active Starting Points for Next-Generation Antimalarials” (ACS Infect Dis, 2020).

assay: Toxicity liver stage against HepG2, at 10uM; assay type: cell-based; parameters: test concentration 10 uM, cell line HepG2-A16-CD81EGFP; conditions: human, HepG2-A16-CD81EGFP cells; read-out: INHIBITION
Summary of the method: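 Uninfected HepG2-A16-CD81EGFP cells, 3 × 10^3 per well, 1536-well, plated on prespotted compound at 10 μM final, parasite-free screening media added to match infected plates; puromycin 10 μM positive, DMSO 0.5% negative; run in parallel with 48 h PbLuc assay at 37 °C, 5% CO2; viability by CellTiter-Glo luminescence, normalized to controls.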

Point of comparison: `Cc1cnccc1-c1cc(NCCO)nc2[nH]ccc12`, cytotoxicity at 10 µM 13.8%. Against it:
- COc1ccc(-c2nnc([C@H]3CCN(C4CCC4)C3)o2)cc1 — lower, -8.1%
- CCOC(=O)[C@H]1[C@@H](O)C(=O)N(C)C12CCN(C(=O)c1ccccc1)CC2 — lower, -6.53%
- COc1ccc(-c2csc3c2c(N)nc(=O)n3CC(N)=O)cc1 — lower, -42.2%
- CCOc1ccc(S(=O)(=O)N(CCOC)Cc2ccncc2)cc1F — higher, 52.2%
- O=C(c1ccco1)N1CCC12CCN(c1ncc(F)cn1)CC2 — lower, -1.3%
- CNC(=O)[C@@H]1CC[C@@H]2[C@@H](CCN2C(=O)N(C)C)O1 — lower, 13.2%
- OCCOCc1n[nH]c2c1CN(Cc1cccs1)C2 — lower, 6.65%
- Cc1nc(C(=O)N2C[C@@H]3CN(S(C)(=O)=O)CCO[C@@H]3C2)cs1 — lower, 1.98%
- O=C(c1ccco1)N1CC[C@H]2[C@H]1CCN2S(=O)(=O)C1CC1 — lower, 9.22%
- CS(=O)(=O)N1CCCC12CCCN(C(=O)c1ccc3[nH]ccc3c1)C2 (stereo not drawn) — lower, -140%
- Cc1c(C)n(Cc2ccccn2)c2nc3c(c(N)c12)CCCC3 — lower, 8.37%
- Cc1cccc(CN2C[C@@H]3CN(C(=O)[C@H]4CCCO4)C[C@@H]3C2=O)c1 — lower, 9.95%
- CC(C)CCN1CCN(CC(=O)Nc2ccc3nsnc3c2)CC1 — lower, -0.216%
- Cc1nn(C)c2cn(C(C)C(=O)NCc3cccc(F)c3)nc12 (stereo not drawn) — lower, 6.61%
- CCn1nc(C)c(CNC(=O)c2nnc3ccccc3n2)c1C — lower, 5.81%
- CCOC(=O)N1CCN(C(=O)c2cc(OCC)c3ccoc3c2)CC1 — higher, 41.5%
- CCCN1CCC(c2cc(CCOc3ccc(C(F)(F)F)cc3)[nH]n2)C1 (stereo not drawn) — lower, -3.58%
- O=C(C1CC1)N1C[C@H]2CCCN(S(=O)(=O)c3ccc4c(c3)CCC4)[C@H]2C1 — lower, 8.52%
- Cn1ncc2ccc(C3CCCN(C(=O)Cc4cccs4)C3)nc21 (stereo not drawn) — lower, 10%
- CN1CCCCC1c1ncc2c(n1)CCN(Cc1ccc(Cl)c(F)c1)C2 (stereo not drawn) — lower, -27.7%
- Cc1cc(-c2cnc(NC3CC3)nc2-c2ccoc2C)on1 — lower, 2.13%
- Cc1cc(C)nc(N2CCC(OCCN3CCCCC3)C2)n1 (stereo not drawn) — lower, -53.6%
- Cc1cccn2cc(CC(=O)N(CCN(C)C)CC3CCCO3)nc12 (stereo not drawn) — lower, 0.462%
- Cc1ccc(CNC(=O)C2CCNC(=O)C2)c(OCCC(C)C)c1 (stereo not drawn) — higher, 20.4%
- CC(=O)N1Cc2ccccc2C[C@H]1C(=O)N(C)CCc1ccccn1 — lower, -3.27%
- N#Cc1cccc(CS(=O)(=O)NC(Cc2ccccc2)C(N)=O)c1 (stereo not drawn) — lower, 9.16%
- CN(C(=O)C1CCN(Cc2cnc3ccccn23)CC1)c1ccccc1 — higher, 38.9%
- CC(C)Cn1ncc(C(=O)NS(=O)(=O)C2CCCC2)c1C1CC1 — lower, -9.97%
- Cc1ccc(-c2cc(CN(CC(N)=O)CC(C)C)on2)cc1 — lower, 10.1%
- CN(C)c1nc(N)nc(CN2CCCC(c3ccccc3)CC2)n1 (stereo not drawn) — lower, 5.47%
- Cc1cc(C)cc(CNC(C)c2c(C)nn(C)c2C)c1 (stereo not drawn) — lower, 5.14%
- NC(=O)CN1CCN(CC2CC2)c2ccccc21 — lower, 3.92%
- Cc1nc(C2CCCN(C(=O)C3=NN(C(C)C)C(=O)CC3)C2)no1 (stereo not drawn) — lower, -3.32%
- Clc1cncc(NCc2cccc(OCCN3CCOCC3)c2)n1 — lower, 9.71%
- COc1ccc(CCNC(=O)C(C)Nc2ccc(C)c(C)c2)cc1 (stereo not drawn) — lower, 2.7%
- CCCn1cc(NC(=O)c2cccnc2O)ccc1=O — lower, -13.1%
- CC(C)(C#N)c1ccccc1CN1CCC(N2CCCC2=O)CC1 — lower, 2.35%
- Cc1ccc(-n2nnc(C(=O)NCCS(N)(=O)=O)c2C2CC2)cc1 — lower, -5.21%
- CCc1nc(CCNC(=O)Nc2ccc(C(=O)NC)cc2)cs1 — lower, 7.51%
- O=C(CCN1CCCC1c1cccc2c1OCCO2)N1CCOCC1 (stereo not drawn) — higher, 25.6%
- Cc1nn(C)c(C)c1C1COCCN1c1ncncc1Br (stereo not drawn) — lower, -8.9%
- CN(C)c1cccc(C(=O)NCC2(O)CCOCC2)c1 — lower, 10.3%
- CC(C#N)CSc1ccccc1NCC(=O)NCc1cccs1 (stereo not drawn) — lower, 2.13%
- CC(=O)Nc1cccc(OCCNC(=O)N(C)Cc2ccncc2)c1 — lower, 4.77%
- CCc1ccc(C(=O)N2CCCC2c2nnc3n2CCCCC3)o1 (stereo not drawn) — lower, 10.9%
- Cc1occc1CNC(=O)C1(C)CCCN(C(=O)c2ccccc2)C1 (stereo not drawn) — lower, -7.01%
- CCc1cc(N2CCCC(c3noc(CC)n3)C2)ncn1 (stereo not drawn) — lower, 9.74%
- CCCC(NC(=O)NCc1cccc(N(C)C)n1)c1ccccn1 (stereo not drawn) — higher, 19.8%
- CC(SCc1cc(Br)cc2cccnc12)C(N)=O (stereo not drawn) — lower, 11.7%
- CCOC1CCN(C(=O)NCCN(C)C(=O)OC(C)(C)C)CC1 — higher, 15.8%
- Cc1n[nH]c(SCC(=O)NC(c2ccccn2)C(C)C)n1 (stereo not drawn) — lower, -2.62%
- Cc1cc(C2CCCN2C(=O)CN(C)Cc2ccccc2)no1 (stereo not drawn) — lower, 5.1%
- CC(C)N(CCNC(=O)c1[nH]nc2ccc(I)cc12)C(C)C — lower, -41.1%
- CCCNC(=O)c1ncn2c1CN(CC(C)C)S(=O)(=O)c1ccccc1-2 — lower, -72%
- CCC(=O)N1CCC2(COCc3cnc(N4CCOCC4)nc32)C1 (stereo not drawn) — lower, -66.2%
- Cn1cccc1C(=O)NCc1cn2c(n1)CN(CC1CCOC1)CC2 (stereo not drawn) — lower, -99.7%
- COCCC(=O)N1CCC2(CCN(Cc3cccc(F)c3)C2)C1 (stereo not drawn) — lower, -60.2%
- Cc1ccc(C(=O)N2CC[C@H]3[C@H]2CCN3CC2CCOCC2)cn1 — lower, -73.3%
- COCCN1CCOCC12CCN(C(=O)c1c[nH]c3ccccc13)CC2 — lower, -69.8%
- c1cc2c(c(-c3cc(N4CCOCC4)ncn3)c1)CCNC2 — lower, -22.5%
- Cc1cc(C)c2c(N3CCN(Cc4ncccc4C)CC3)ncnc2n1 — lower, 1.92%
- CCN(C)C[C@H]1CC[C@@H](Cc2ccc3c(cnn3C)c2)O1 — lower, -0.957%
- CCN1CCN(C(=O)c2ccc3c(c2)OCC(=O)N3)[C@H]2CS(=O)(=O)C[C@H]21 — lower, -49.6%
- Cc1ccc(C(=O)NCC2CCN(Cc3ccccc3C#N)C2)cn1 (stereo not drawn) — lower, 1.48%
- Cc1cccc(-c2nc(N)nc3c2CN(C(=O)c2cc(C)n[nH]2)C3C)c1 (stereo not drawn) — lower, 4.58%
- Cc1cc(N2CCCN(C(=O)Cc3cccnc3)CC2)ccn1 — lower, 2.5%
- Nc1cc(-c2nccnc2N2CCCC2)c2cc[nH]c2n1 — lower, 13.6%
- Cc1nonc1OCCNC(=O)CCCc1ccc(Cl)cc1 — lower, 7.49%
- Cc1nnc(SCCCNc2cc(C3CC3)ncn2)s1 — higher, 19.8%
- COC(=O)c1cc(OCC2CCC2)cc(C(=O)N[C@@H]2CCCNC2)c1 — lower, -3.16%
- Nc1cc(CC2COc3ccccc3C2)ccn1 (stereo not drawn) — lower, -0.911%
- NC(=O)CN1CCCC(C(=O)N2CCC(O)(c3ccccc3)CC2)C1 (stereo not drawn) — lower, -7.55%
- CCn1ccnc1CN(C)c1cc(OC)ncn1 — lower, -37.5%
- COc1cccc([C@H]2CN(C(=O)c3nnc4n3CCCC4)C[C@@H]2N)c1 — lower, -2.57%
- COc1nc2ccn(CCNc3cc(C)ccn3)c(=O)c2cc1C#N — lower, 11.7%
- CN(C)S(=O)(=O)NC1CCCc2c1cnn2-c1ccc(C(C)(C)C)cc1 (stereo not drawn) — higher, 42.5%
- CN1C[C@@H](N)C[C@H]1C(=O)N1CCC(Cc2ccc(F)cc2)CC1 — lower, -21.2%
- COc1ccc2c(c1)ncn2C[C@]1(O)CCCN2CCCC[C@@H]21 — lower, -0.71%
- Cc1cc(CN(C)C(C(=O)O)c2ccc(C(C)(C)C)cc2)on1 (stereo not drawn) — lower, -6.36%
- CCS(=O)(=O)c1ncc(CN2CCSCC2)n1CCc1ccccc1 — lower, -1.95%
- O=C1CC2(CCN(Cc3ccc4cccc(O)c4n3)CC2)CN1 — lower, -15.3%
- CCc1ccccc1OC1CN(C(=O)CN(C)Cc2ccncc2)C1 — lower, -4.55%
- Cc1nc2sccn2c1C(=O)N1CCc2[nH]cnc2C1 — lower, -6.11%
- NCc1cn(CC2CCCN(C(=O)CC3=CCCCC3)C2)nn1 (stereo not drawn) — lower, 1.46%
- COC(=O)c1sccc1S(=O)(=O)N1CCc2c(ncnc2N(C)C)C1 — lower, -1.6%
- COC(=O)c1cccnc1N1CCC(Oc2cccc(F)c2)CC1 — lower, 3.31%
- O=C(c1cnc(Nc2ccccc2)nc1)N1CCCC2(CCNC2)C1 (stereo not drawn) — lower, -6.57%
- O=C(NCc1ccccn1)C1CN(c2nc3ccccc3s2)CCN1 (stereo not drawn) — lower, -42.8%
- Cc1cccc(CN2CCC(c3nccn3CC(N)=O)CC2)n1 — lower, -5.41%
- CC(C)c1nccn1-c1cccc(C2CCN(C)CC2)n1 — lower, 0.307%
- CCc1ccc(C(CNC(=O)c2c(C)noc2C)N(C)C)cc1 (stereo not drawn) — lower, -7.83%
- CCCC(=O)NC1CCN(c2ccccc2S(=O)(=O)CC)CC1 — lower, -2.78%
- Cc1cnn(CC(C)NCc2ccc(OCc3cccnc3)cc2)c1 (stereo not drawn) — lower, -1.07%
- COCCN1CCC(CNC(=O)c2cc(C)cc(C)c2)C1 (stereo not drawn) — lower, -7.32%
- CCNC(=O)c1ccc(CNCc2c(C)nn(C)c2N(C)C)cc1 — lower, 1.71%
- Cc1nc(CN2CCCC(N(C)Cc3c(C)noc3C)C2)no1 (stereo not drawn) — lower, -0.866%
- CCN(CC)C(=O)C1CCC2(CCNCC2)O1 (stereo not drawn) — lower, -162%
- Cc1ccc(CN2CC[C@H]3[C@H]2CCN3S(C)(=O)=O)s1 — lower, 2.38%
- c1cnc(N2C[C@H]3CCN(CC4CC4)C[C@H]3C2)cn1 — lower, -108%
- O=C(CC1CC1)N1CC[C@H]2[C@@H]1CCC(=O)N2c1cccnc1 — lower, 3.06%
- Cn1nccc1-c1ncc2c(c1C(=O)O)CCN(Cc1ccccc1)C2 — lower, 9.97%
- CN1CCN(Cc2ccncc2)C(=O)C12CCN(c1nccs1)CC2 — lower, -2.82%
- CC(C)N1[C@H](Cn2cccn2)C[C@@H]2CN(Cc3ccoc3)CC[C@@H]21 — lower, -153%
- O=C(c1ccncc1F)N1CC2CC1(C(=O)N1CCCC1)C2 — lower, -2.51%
- O=C(c1ccncc1)N1CCOC2(CCCN(c3nncs3)C2)C1 (stereo not drawn) — lower, -98%
- Cn1ccnc1CN1CCC2(CC1)CN(c1cncnc1)C(=O)CO2 — lower, -69.2%
- COc1cc(C2c3c(n[nH]c3C)N=C3COC(=O)C32)cc2c1OCO2 (stereo not drawn) — higher, 87.7%
